These results are taken from ChEMBL document CHEMBL1833867, “Conformationally constrained analogs of BAY 59-3074 as novel cannabinoid receptor ligands” (Bioorg Med Chem Lett, 2011).

Structures are written as SMILES.

Assay [1] deals with Cannabinoid receptor 2 (Homo sapiens, UniProt P34972). The assay is described as follows: Displacement of [3H]CP55940 from human cannabinoid CB2 receptor.
The next assay deals with Cannabinoid receptor 1 (Rattus norvegicus, UniProt P20272). The assay is described as follows: Displacement of [3H]CP55940 from rat cannabinoid CB1 receptor.
A short description of assay [2]: Selectivity ratio of Ki for rat cannabinoid CB1 receptor to Ki for human cannabinoid CB2 receptor.
Assay [3] addresses Cannabinoid receptor 2 (Mus musculus, UniProt P47936). The assay is described as follows: Displacement of [3H]CP55940 from mouse cannabinoid CB2 receptor.
Assay [4] is described as follows: Binding affinity to CB receptor in rat brain membranes. The format is cell membranes. The procedure, abridged: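 Radioligand competition binding at rat CB1, displacing [3H]CP55,940.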

Sequence of Cannabinoid receptor 1 (P20272 whole entry): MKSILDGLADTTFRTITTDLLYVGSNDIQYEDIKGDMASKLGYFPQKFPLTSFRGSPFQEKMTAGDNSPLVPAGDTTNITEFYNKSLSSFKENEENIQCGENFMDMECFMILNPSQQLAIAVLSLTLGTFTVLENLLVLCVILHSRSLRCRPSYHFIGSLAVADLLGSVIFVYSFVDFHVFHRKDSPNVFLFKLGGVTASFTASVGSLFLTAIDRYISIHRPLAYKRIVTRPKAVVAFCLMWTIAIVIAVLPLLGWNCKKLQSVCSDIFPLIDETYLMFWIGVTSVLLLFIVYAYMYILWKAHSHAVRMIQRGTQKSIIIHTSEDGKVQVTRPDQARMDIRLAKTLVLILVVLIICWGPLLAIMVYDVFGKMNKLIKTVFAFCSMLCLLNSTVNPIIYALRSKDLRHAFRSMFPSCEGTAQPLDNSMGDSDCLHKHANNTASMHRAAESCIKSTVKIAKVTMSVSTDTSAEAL
Sequence of Cannabinoid receptor 2 (Mus musculus, UniProt P47936) (P47936 whole entry): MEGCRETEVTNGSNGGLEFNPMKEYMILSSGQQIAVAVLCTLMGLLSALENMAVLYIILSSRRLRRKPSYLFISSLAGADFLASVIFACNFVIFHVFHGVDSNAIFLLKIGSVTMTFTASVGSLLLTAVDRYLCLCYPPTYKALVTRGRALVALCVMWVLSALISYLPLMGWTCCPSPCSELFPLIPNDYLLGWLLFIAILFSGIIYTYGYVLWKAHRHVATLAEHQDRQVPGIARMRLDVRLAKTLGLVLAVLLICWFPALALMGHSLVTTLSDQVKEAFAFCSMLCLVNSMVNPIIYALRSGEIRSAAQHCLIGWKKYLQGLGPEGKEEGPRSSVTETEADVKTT
Sequence of Cannabinoid receptor 2 (Homo sapiens, UniProt P34972) (P34972 whole entry): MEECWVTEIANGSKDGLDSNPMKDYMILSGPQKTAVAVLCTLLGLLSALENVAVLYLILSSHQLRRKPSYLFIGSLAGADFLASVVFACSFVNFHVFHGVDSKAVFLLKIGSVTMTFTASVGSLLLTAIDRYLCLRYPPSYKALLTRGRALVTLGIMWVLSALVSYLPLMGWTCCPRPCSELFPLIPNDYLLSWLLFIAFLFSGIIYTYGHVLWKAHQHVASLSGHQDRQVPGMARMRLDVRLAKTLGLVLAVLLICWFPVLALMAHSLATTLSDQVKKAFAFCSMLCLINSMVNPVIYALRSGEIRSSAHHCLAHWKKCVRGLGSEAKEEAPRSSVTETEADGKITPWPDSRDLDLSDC

Consider `N#Cc1c(C(F)(F)F)ccc2c1oc1cccc(OS(=O)(=O)CCCC(F)(F)F)c12`, for which the Ki at Cannabinoid receptor 2 [1] stood at 1.81 µM; at Cannabinoid receptor 1 it was 1.9 µM; at Cannabinoid receptor 2 [3] it was 0.676 µM. Further, the Ratio Ki in assay [2] was 1.05.
`O=S(=O)(CCCC(F)(F)F)Oc1cccc(Oc2cccc3c2C[C@H](CO)C3)c1` displayed a Ki in assay [4] of 0.00046 µM. That is a sub-nanomolar value.
For the molecule `N#Cc1c(C(F)(F)F)ccc2c1oc1c(OS(=O)(=O)CCCC(F)(F)F)cccc12`, the inhibition constant Ki on Cannabinoid receptor 2 [1] worked out at 0.253 µM; at Cannabinoid receptor 1, 2.28 µM; on Cannabinoid receptor 2 [3] it was 0.41 µM. Besides, the Ratio Ki in assay [2] is 9.
As to `N#Cc1c(Oc2cccc(OS(=O)(=O)CCCC(F)(F)F)c2)cccc1C(F)(F)F`, the Ratio Ki in assay [2] was determined as 1.21.
As for `N#Cc1c(C(F)(F)F)ccc2c1Oc1c(cccc1OS(=O)(=O)CCCC(F)(F)F)C2`, the values for the Ki on Cannabinoid receptor 2 [1], on Cannabinoid receptor 1 and at Cannabinoid receptor 2 [3] were 1.16 µM, 14.4 µM and 1.13 µM, respectively. Moreover, the Ratio Ki in assay [2] is 12.4.
As for `N#Cc1c(C(F)(F)F)ccc2c1oc1cc(OS(=O)(=O)CCCC(F)(F)F)ccc12`, the Ki at Cannabinoid receptor 2 [1] worked out at 0.317 µM; at Cannabinoid receptor 1, 1.06 µM; on Cannabinoid receptor 2 [3] it was 0.339 µM. The Ratio Ki in assay [2] amounted to 3.35.
The matching figures for `N#Cc1c(C(F)(F)F)ccc2c1oc1ccc(OS(=O)(=O)CCCC(F)(F)F)cc12`: 3.29 µM, 2.53 µM, 1.71 µM and 0.76.

Usually Ki stands for the equilibrium dissociation constant of an inhibitor or competing ligand from its target. High values mean lower affinity, low ones higher affinity.
